Experimental data: PMC9623456 (RSC Advances, 2022)
≈ marks a conversion by molar mass, not a printed value.

How the values were obtained:
[1] = tested on: mouse embryo cell lines 3T3-L1; assay: MTT assay; format: cell-based; conditions: for IC50: Mus musculus, 3T3-L1, read-out: 3T3-L1 IC50
Procedure, shortened: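 MTT metabolic-activity assay in mouse embryo 3T3-L1 cells exposed to a range of test-compound concentrations. Percent viability was calculated by formula and plotted against concentration in μg ml−1. IC50 was taken from the dose–response curve as the concentration giving 50% growth suppression.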

3T3-L1 cells = assay: Scratch wound assay; format: cell-based, mouse; conditions: 3T3-L1, 24 hours
Procedure, shortened: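 Scratch assay: 3T3-L1 cells were grown to confluence, then wounded with a pipette tip and treated with test compounds. Wound width was measured at the time of scratching and again after 24 h.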

diabetic rats = assay: Full thickness excision wound model in STZ-nicotinamide diabetic rats; format: in vivo, Wistar male albino rats
mice = assay: Acute oral toxicity study; format: in vivo
Procedure, shortened: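 OECD 420 fixed-dose procedure in mice. Animals were dosed orally in stepwise groups at fixed doses of 5, 50, 300 and 2000 mg kg−1. Further groups received higher or lower fixed doses depending on the presence or absence of toxicity or death. Read-outs were clinical signs of toxicity and mortality.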

[2] = target: HIF-1α prolyl hydroxylase-2 (PHD2); conditions: PHD2 inhibition; cited from earlier work
[3] = Phase 2 trial; cited from earlier work

c1ccc(-c2cc(-c3ccccc3)n(CN(c3ccccc3)c3ccccc3)n2)cc1 [CDPA, N-[(3,5-diphenylpyrazol-1-yl)methyl] -N-phenylaniline]
IC50 [1]: 132 µg/mL (≈ 328 µM)

c1ccc(-c2cc(-c3ccccc3)n(Cn3cccn3)n2)cc1 [CP, 3,5-Diphenyl-1-(pyrazole-1-ylmethyl) pyrazole]
IC50 [1]: 111 µg/mL (≈ 371 µM) | Activity compared to the positive control hyaluronic acid (3T3-L1 cells): comparable activity

c1ccc(-c2cc(-c3ccccc3)n(Cn3ccnc3)n2)cc1 [CI, 1-(Imidazol-1-ylmethyl) −3,5-diphenylpyrazole]
Wound contraction (%) (diabetic rats; High dose 150 mg kg^−1, oral, Day 3): 24.5 ± 0.48 % | Wound contraction (%) (diabetic rats; High dose 150 mg kg^−1, oral, Day 7): 31.25 ± 0.39 % | Wound contraction (%) (diabetic rats; High dose 150 mg kg^−1, oral, Day 11): 64.00 ± 0.44 % | Wound contraction (%) (diabetic rats; Low dose 75 mg kg^−1, oral, Day 3): 18.25 ± 0.55 % | Wound contraction (%) (diabetic rats; Low dose 75 mg kg^−1, oral, Day 7): 24.50 ± 0.30 % | Wound contraction (%) (diabetic rats; Low dose 75 mg kg^−1, oral, Day 11): 41.5 ± 0.43 % | Wound contraction (%) (diabetic rats; Low dose 75 mg kg^−1, oral, Day 15): 55.77 ± 0.42 % | Wound healing in rats (diabetic rats; oral, diabetic rats): improved wound healing | IC50 [1]: 107 µg/mL (≈ 355 µM) | Acute oral toxicity outcome (mice; oral, 2000 mg kg^−1): died | Acute oral toxicity outcome (mice; oral, 5, 50, and 300 mg kg^−1): no adverse effects or fatality | Activity compared to the positive control hyaluronic acid (3T3-L1 cells): comparable activity

O=C(O)CNC(=O)c1nc(Cl)c2ccccc2c1O [FG-2216]
IC50 [2]: 3.9 µM | Fatal outcome [3]: one patient died of hepatic necrosis | Liver enzyme test results [3]: aberrant liver enzyme test results

Hyaluronic acid [reference compound]
3T3-L1 IC50 ([1]; MTT assay, 3T3-L1): 112.59 µg/mL
